Data on three compounds can be found in publication PMC3248652 (International Journal of Biological Sciences, 2011).

“Also recorded” adds a separate entry of the source. Read-outs that look alike come from different tables or passages of the source. Non-standard residues stand in square brackets, D forms with d.

The test system of data set [1] is GHS-R. Conditions: cited from earlier work.
For data set [2] the following is noted: ref [22]; cited from earlier work.
Data set [3] deals with pancreatic carcinoma. To be noted: ref [21]; cited from earlier work.
For data set [4], the system named is breast carcinoma. To be noted: ref [20]; cited from earlier work.
For data set [5], the system named is glioma cell invasion. Conditions: ref [6]; cited from earlier work.
For data set [6], the system named is CXCR4 mediated HIV viral entry. Conditions: ref [19]; cited from earlier work.
In data set [7] the test system is ERK activation (activated human T cells). The data set can be described thus: CXCL12-induced ERK phosphorylation. It is filed as cell-based. The gist of the method: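 About 10 million activated T cells per 0.5 ml per treatment, pretreated with test compound (20µM) for 30 min at 37°C. CXCL12 was then added to 10nM final. Cells were washed, harvested and lysed in RIPA buffer with protease and phosphatase inhibitors at 1, 3 and 10 min. Protein was measured by Bradford. 30μg lysate was run on 4-20% SDS-PAGE, blotted to nitrocellulose, and phospho-ERK detected by ECL.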

Data set [8] concerns CXCR4. To be noted: ref [15]; cited from earlier work.
Data set [9] relates to CXCR4 (primary human T cells). The data set can be described thus: CXCL12-induced intracellular calcium mobilization in primary human T cells. Type of data set: cell-based. Conditions: Fura-2AM, CXCL12 10nM. The gist of the method:
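Human T cells were enriched from Ficoll-isolated PBMCs on T-cell enrichment columns, loaded with Fura-2-AM, and washed. They were then pretreated 20 min with the test compound at various concentrations. CXCL12 was added to 10nM final. Ca++ release was monitored in a luminescence spectrometer (ex 340 and 380 nm, em 510 nm) and expressed as the 340/380 ratio. At least three experiments were run.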
For orientation: Calcium flux is commonly read through the fluorescence of an indicator in the cells.

The test system of data set [10] is CXCR4. Kind of data set: CXCR4 binding and activity, overall statement. Type of data set: cell-based, human. Conditions: T cells and PBMCs; summary statement.
Data set [11] deals with obese mice. To be noted: ref [24], cited from earlier work.
The test system of data set [12] is CXCR4 (GHOST-CXCR4 cells). Kind of data set: Fluorokine. It is filed as binding.
Data set [13] relates to HIV1-IIIB (CXCR4 tropic). Kind of data set: HIV1-IIIB propagation in activated PBMCs. Conditions: activated human PBMCs. It is filed as cell-based, HIV-1. The gist of the method:
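PBMCs were activated 3 days with PHA 5μg/ml and IL-2 10 units/ml, then washed into cRPMI at 10^6/ml. Cells were pretreated 30 min at 37°C with the test compound and infected with HIV1-IIIB (10ng/ml p24) for 3 h. Cells were washed, replated at 500,000/ml in triplicate, and compound re-added. Supernatant p24 was measured by ELISA on days 3, 6 and 9 and expressed as % of virus-only control. Three donors were used.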

Data set [14] has as its system CXCR4 (primary human T cells). Kind of data set: CXCL12-induced T cell Transwell chemotaxis. Conditions: CXCL12 10nM, 5 h 37°C, mean ±SEM of three experiments. It is filed as cell-based.
[15] abbreviates: obese mice, repeated administration.

Take H-H[dW]AW[dF]K-NH2 [GHRP-6]: the “activity at GHS-R” value in [1] (ref [9]) is “GHS-R agonist”.

Take `c1cc(CN2CCCNCCNCCCNCC2)ccc1CN1CCCNCCNCCCNCC1` [AMD3100]: in [2], the “effect on allergy and collagen induced arthritis” value is “decreases allergy and collagen induced arthritis”. Moreover, the “effect on metastasis of pancreatic carcinoma” value in data set [3] is recorded as “blocks”. For the same compound, the “effect on metastasis of breast carcinoma” value in [4] was “blocks”. Also, the “effect on glioma cell invasion” value in data set [5] is recorded as “blocks glioma cell invasion”. Also, the “effect on CXCR4 mediated HIV viral entry” value in [6] was “block CXCR4 mediated HIV viral entry”. Also, the “block of ERK activation after CXCL12 treatment” value in data set [7] (activated human T cells, 10^-6M AMD3100, data not shown) was 80%. Moreover, the CXCR4 blocking entry in data set [8] is “potent CXCR4 [15] blocking agent”.

For the compound H-H[dW][dK]W[dF]K-NH2 [DLS], the “effect on CXCL12-induced calcium flux” value in data set [9] is recorded as “markedly inhibited in a dose dependent fashion; also recorded: partially inhibits CXCL12-induced Ca++ release; also recorded: modest inhibition of calcium mobilization”. Further, the “effect on CXCL12 binding and activity through CXCR4” value in [10] is “block CXCL12 binding and activity through CXCR4; also recorded: modestly inhibit the binding and activity of CXCR4 receptor in human T cells”. Also, in [11] (setting [15]), the body weight entry was “reduce body weight in obese mice”; the “glycemic control and insulin resistance” value was “improve their glycemic control and insulin resistance”. In addition, in data set [11] (obese mice), the muscle mass result is on record as “without affecting the muscle mass” and the “size of abdominal fat pads” value is given as “reduced the size of abdominal fat pads”. Besides, in data set [11] (rodent models), the adverse side effects result is recorded as “without any adverse side effects”. The “effect on chemokine ligand binding” value in data set [12] (1/4/16 μg DLS, 30 min 37°C, flow cytometry MFI) is “blocks chemokine ligand binding to receptor-positive cells”. Moreover, the “amount required for the observed inhibition of CXCL12 binding” value in data set [12] (GHOST-CXCR4 cells, flow cytometry, AMD3100 data not shown) is listed as “microgram quantities”. The “effect on CXCR4-mediated HIV-1 entry and propagation” value in data set [13] was “partially blocks CXCR4-mediated HIV-1 entry and propagation”. Moreover, the “activity at GHS-R” value in [1] (ref [8], [9]) is on record as “selective GHS-R antagonist”. The “effect on ERK activation in response to CXCL12” value in data set [7] (DLS 20μM, 30 min 37°C, CXCL12 10nM, Western blot) is “very modestly blocks ERK activation”. Besides, the “effect on CXCL12-induced T cell migration” value in data set [14] is on record as “marked dose dependent inhibition; also recorded: inhibits CXCL12 induced activated T cell chemotaxis”.
